hERG protect = compounds protecting human hERG from proarrhythmic drug block; Q12809; CHO-hERG, FluxOR thallium flux, dofetilide IC70 present; activation (rescue from dofetilide block), less the hit threshold, % at 10 µM; 310,000 tested, 0.51% active; AID 1511;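 active = activation above the mean of controls blocked by dofetilide plus 5 SD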;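 also: thallium influx through hERG after potassium depolarization seen as dye fluorescence rise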
KCNK3 inh = human KCNK3 channel inhibition, primary screen | B-score at 10 µM | AID 602410 | O14649 | 340,000 tested, 0.84% active | CHO-KCNK3 thallium flux, FluxOR fluorescence; stronger effect = lower value;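 active = B-score under library mean minus 4 SD, starting fluorescence ratio at most library mean plus 5 SD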;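 also: more negative B-score means stronger inhibition of thallium flux through KCNK3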
Target sequence (O14649 whole entry, looked up): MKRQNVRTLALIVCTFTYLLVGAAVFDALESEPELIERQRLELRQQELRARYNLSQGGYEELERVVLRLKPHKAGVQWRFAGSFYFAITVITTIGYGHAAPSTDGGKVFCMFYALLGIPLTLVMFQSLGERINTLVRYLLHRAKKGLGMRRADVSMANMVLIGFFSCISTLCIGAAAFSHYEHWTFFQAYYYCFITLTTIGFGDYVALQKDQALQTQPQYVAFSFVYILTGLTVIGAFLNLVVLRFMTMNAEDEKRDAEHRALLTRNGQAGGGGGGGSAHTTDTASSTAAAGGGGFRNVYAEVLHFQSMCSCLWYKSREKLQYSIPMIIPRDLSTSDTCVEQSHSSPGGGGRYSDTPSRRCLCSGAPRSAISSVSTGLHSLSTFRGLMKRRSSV
KCNQ1 inh = inhibitors of human KCNQ1 potassium channel. P51787. CHO-K1 KCNQ1, FluxOR thallium flux fluorescence; stronger effect = higher value. B-score at 10 µM. 310,000 tested, 1.3% active. AID 2642;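 active = compounds whose thallium flux B-score, printed positive for inhibition, exceeds three library SD while starting fluorescence stays within three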;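 also: channel opened by potassium depolarization with thallium stimulus after 20 min compound exposure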
KCNQ1 pot = potentiators or activators of human KCNQ1 potassium channel | P51787 | CHO-K1 KCNQ1, thallium flux FluxOR fluorescence; stronger effect = higher value | B-score at 10 µM | 310,000 tested, 0.35% active | AID 2648;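 active = fluorescence ratio B-score, a plate-corrected score, at least three library SD, with initial intensity B-score within 5 SD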
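Assay system: CHO-K1 cells stably expressing KCNQ1. Medium: assay buffer for compound exposure, DMSO matched across wells. Timing: 37 °C overnight plating, 90-min dark dye load, 20-min compound pretreatment. Signal: kinetic FluxOR fluorescence, 10 s baseline plus 110 s post-stimulus.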
KCNK9 inh = human KCNK9 channel inhibition | HEK293 KCNK9, FluxOR thallium flux fluorescence; stronger effect = lower value | B-score at 10 µM | 310,000 tested, 1.2% active | AID 488922;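 active = ratio B-score over 3 SD below the library mean, with starting fluorescence within 5 SD of its mean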;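 also: negative B-score means less thallium flux so channel inhibition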
Hits are given with their value. Hits are enriched below; roughly 3.1% of the tested compounds scored in any of these assays.

What do the screens show for `O=C1NC(=S)S/C1=C\c1cc2ccccc2nc1N1CCCCC1`?
hERG protect: inactive; KCNK3 inh: inactive; KCNQ1 inh: inactive; KCNQ1 pot: inactive; KCNK9 inh: inactive

What do the screens show for `COc1cccc(NC(=O)c2oc3ccccc3c2NC(=O)c2ccc3c(c2)OCO3)c1`?
hERG protect: inactive; KCNK3 inh: inactive; KCNQ1 inh: inactive; KCNQ1 pot: inactive; KCNK9 inh: -7.9

What do the screens show for `COc1ccc(/C=N\NC(=O)c2ccccc2F)cc1COc1ccc(F)cc1F`?
hERG protect: inactive; KCNK3 inh: inactive; KCNQ1 inh: inactive; KCNQ1 pot: inactive; KCNK9 inh: inactive

How did COCCCN1C(=O)c2ccc(C(=O)NCc3ccccn3)cc2C1=O do in these assays?
hERG protect: inactive; KCNK3 inh: inactive; KCNQ1 inh: inactive; KCNQ1 pot: inactive; KCNK9 inh: inactive

How did Cc1c(/C=C2\NC(=O)NC2=O)c2ccccc2n1C do in these assays?
hERG protect: inactive; KCNK3 inh: inactive; KCNQ1 inh: inactive; KCNQ1 pot: inactive; KCNK9 inh: inactive

How did CN(C)CCCn1c(N)c(S(=O)(=O)c2ccccc2)c2nc3ccccc3nc21 do in these assays?
hERG protect: inactive; KCNK3 inh: inactive; KCNQ1 inh: inactive; KCNQ1 pot: inactive; KCNK9 inh: inactive

What do the screens show for `Cc1ccc(CSCC(=O)Nc2ccccc2C(=O)O)cc1`?
hERG protect: inactive; KCNK3 inh: inactive; KCNQ1 inh: inactive; KCNQ1 pot: inactive; KCNK9 inh: inactive

How did COC(=O)c1nn(Cc2ccccc2)c(=O)c2ccccc12 do in these assays?
hERG protect: inactive; KCNK3 inh: inactive; KCNQ1 inh: inactive; KCNQ1 pot: inactive; KCNK9 inh: inactive

Results for CC(=O)N1c2ccc(N=Cc3cc(Br)cc(Br)c3O)cc2CC1C (stereo not drawn) ?
hERG protect: inactive; KCNQ1 inh: inactive; KCNQ1 pot: 8; KCNK9 inh: inactive

How did O=C(NC(=S)Nc1ccccc1N1CCCCC1)c1cccs1 do in these assays?
hERG protect: 7.5; KCNK3 inh: inactive; KCNQ1 inh: inactive; KCNQ1 pot: 12; KCNK9 inh: inactive

Results for O=C(OCC(=O)N1CCN(c2ccccc2)CC1)c1cnc(Cl)c(Cl)c1 ?
hERG protect: 9.4; KCNQ1 inh: inactive; KCNQ1 pot: inactive; KCNK9 inh: inactive

Results for Cc1nnc(Sc2cc(NCCCO)c([N+](=O)[O-])c3nonc23)s1 ?
hERG protect: inactive; KCNK3 inh: inactive; KCNQ1 inh: 10; KCNQ1 pot: inactive; KCNK9 inh: -7.2

Results for C=C1C(=O)O[C@H]2C1CC[C@@](C)(O)C13C=CC(C)(C21)C1(C3)C(=O)O[C@@H]2C3C(C)=CCC3[C@](C)(O)C[C@H](OC(C)=O)C21 (stereo partly drawn) ?
hERG protect: 5.9; KCNK3 inh: inactive; KCNQ1 inh: inactive; KCNQ1 pot: inactive; KCNK9 inh: inactive

How did CC(=O)c1c(C)nc2ccc([N+](=O)[O-])cc2c1-c1ccccc1 do in these assays?
hERG protect: inactive; KCNK3 inh: inactive; KCNQ1 inh: inactive; KCNQ1 pot: inactive; KCNK9 inh: inactive

What do the screens show for `COc1ccc(/C=N/NC(=O)c2cc(C(C)(C)C)[nH]n2)cc1COc1ccc(F)cc1F`?
hERG protect: inactive; KCNK3 inh: inactive; KCNQ1 inh: 6; KCNQ1 pot: inactive; KCNK9 inh: inactive

Results for O=C(O)c1cc(-c2c[nH]c3ccccc23)nc2ccc3ccccc3c12 ?
hERG protect: inactive; KCNK3 inh: inactive; KCNQ1 inh: inactive; KCNQ1 pot: inactive; KCNK9 inh: inactive

Results for CCOC(=O)c1cc2c(=O)n3ccccc3nc2n(CC(C)C)c1=NC(=O)c1ccco1 ?
hERG protect: inactive; KCNK3 inh: inactive; KCNQ1 inh: inactive; KCNQ1 pot: inactive; KCNK9 inh: inactive

What do the screens show for `CN(C)c1ccc(/C=C/c2ccc3ccccc3[n+]2C)cc1`?
hERG protect: inactive; KCNK3 inh: inactive; KCNQ1 inh: 9; KCNQ1 pot: inactive; KCNK9 inh: inactive

What do the screens show for `O=C(COc1ccccc1)N1CCN(S(=O)(=O)c2cccs2)CC1`?
hERG protect: inactive; KCNK3 inh: inactive; KCNQ1 inh: inactive; KCNQ1 pot: 9; KCNK9 inh: inactive

How did Cn1c(=Nc2ccccc2)sc2ccccc21 do in these assays?
hERG protect: inactive; KCNK3 inh: inactive; KCNQ1 inh: inactive; KCNQ1 pot: inactive; KCNK9 inh: inactive

Results for O=c1c(/C=C(\O)c2ccccc2)nc2ccccc2n1-c1ccccc1 ?
hERG protect: inactive; KCNK3 inh: inactive; KCNQ1 inh: inactive; KCNQ1 pot: inactive; KCNK9 inh: -8.1
